For data set [1], the system named is HeLa control cells expressing GFP and not LIN28. Kind of data set: let-7-sensitive dual luciferase reporter assay, GFP control cells. Conditions: up to 100 μM. Type of data set: cell-based, human. In short, it runs like this: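 HeLa cells were retrovirally transduced with FLAG-GFP (or LIN28) cDNA, puromycin-selected and single-cell cloned. They were then lentivirally given an 8×let-7-site Renilla/HSV-TK firefly cassette and selected with G418 as polyclonal populations. Cells were exposed to up to 100 μM test compound, lysed, and read for dual luciferase with firefly as internal control. Values were normalised to blanks.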

Another data set has as its system DKO+A mESCs. In words: qPCR of let-7 species in DKO+A mESCs. Type of data set: cell-based, mouse. To be noted: 100 μM, 48 hr, LIF/2i culture, vs vehicle. In short, it runs like this: (§1)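 K562 leukaemia cells, or DKO+A mESCs (Lin28a/Lin28b double-knockout re-expressing wild-type LIN28A, in LIF/2i), were treated 48 hr with 100 μM test compound or vehicle. Total RNA was isolated with TRIzol and cDNA made with the miScript system. Mature and precursor microRNAs were quantified with specific primer assays relative to U6; n = 6 over two independent experiments.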
For orientation: In qPCR the cycle at which signal appears reflects the starting amount.

The target in data set [2] is CSD (residues 16–136) of LIN28 (Homo sapiens, UniProt Q9H9Z2). In words: Saturation transfer difference spectroscopy, CSD. To be noted: CSD alone. Type of data set: binding. In short, it runs like this:
(§2)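 Protein was dialysed overnight into 20 mM Bis-Tris pH 6.0, 100 mM NaCl, 10% v/v glycerol-d8, 5 mM DTT and D2O. Test compound was dissolved in DMSO-d6. Samples held 100 μM compound and 5 μM protein in dialysis buffer. STD spectra were collected at 700 MHz, irradiating the macromolecule only at −2 ppm, with a 2 s transfer delay.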

A further data set has as its target LIN28ΔK102 (Homo sapiens, UniProt Q9H9Z2, K102A). Kind of data set: Saturation transfer difference spectroscopy, K102A mutant. Type of data set: binding. Conditions: K102A mutation, compared with LIN28Δ. The method, boiled down:
as §2

The next data set concerns apoptosis. Kind of data set: Annexin V flow cytometry. It is filed as cell-based. To be noted: 100 μM, 48 hr. In short, it runs like this:
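Cells exposed to 100 μM test compound or vehicle for 48 hr, then harvested and stained with APC-conjugated annexin V following the kit protocol before flow cytometry.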
For orientation: Flow cytometry measures light scatter and fluorescence of single cells or particles in a stream.

Another data set addresses human LIN28Δ (Homo sapiens, UniProt Q9H9Z2). In words: Saturation transfer difference spectroscopy, LIN28Δ. Type of data set: binding. To be noted: 100 μM compound, 5 μM LIN28. The method, boiled down: as §2
A short description of another data set: Solubility in solution. Type of data set: physicochemical. Conditions: water / solution.
The target in another data set is human LIN28ΔF73A (Homo sapiens, UniProt Q9H9Z2, F73A). Kind of data set: Competition / dose-response fluorescence polarization assay with LIN28ΔF73A. Type of data set: binding. Conditions: preE-let-7f, preE-let-7a, preE-let-7d, preE-let-7g. The method, boiled down: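 Recombinant human LIN28ΔF73A (150 nM in the screening master mix; set at the FP-titration Kd for competition) was mixed with 2 nM FAM-labelled preE-let-7 probe (let-7f, -7a, -7d or -7g) in buffer M (100 mM NaCl, 20 mM Tris-HCl pH 7.0, 5 mM MgCl2, 10% glycerol, 5 mM DTT, 0.1% NP-40). Test compound was dispensed at 12 concentrations, 50 μM–20 nM. IC50 came from a 1:1 inhibition fit; each assay was run at least twice.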
Sequence of human LIN28ΔF73A (Q9H9Z2 16-187 F73A): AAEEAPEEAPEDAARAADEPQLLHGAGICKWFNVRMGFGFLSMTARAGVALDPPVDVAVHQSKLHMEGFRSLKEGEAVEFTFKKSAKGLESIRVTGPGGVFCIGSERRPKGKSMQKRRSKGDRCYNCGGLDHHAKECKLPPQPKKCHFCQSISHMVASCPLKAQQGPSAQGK
A general note: Polarisation of emitted light reports the rotation of a fluorescent probe.

The nature of the next data set: Cellular toxicity. It is filed as cell-based. Conditions: high micromolar concentrations.
For data set [3], the target named is mouse LIN28Δ:preE-let-7d complex (Mus musculus, UniProt Q8K3Y3). In words: HSQC spectroscopy. To be noted: 15N-labeled mouse LIN28Δ with unlabeled preE-let-7d. It is filed as binding.
Sequence of mouse LIN28Δ:preE-let-7d complex (Q8K3Y3 16-184, stated change not applied, one chain of several): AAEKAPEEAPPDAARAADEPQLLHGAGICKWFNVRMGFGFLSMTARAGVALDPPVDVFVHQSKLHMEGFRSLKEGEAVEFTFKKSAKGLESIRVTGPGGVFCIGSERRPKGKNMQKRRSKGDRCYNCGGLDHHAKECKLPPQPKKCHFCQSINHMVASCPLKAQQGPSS
For the next data set, the target named is TUT4 (Mus musculus, UniProt B2RX14). Kind of data set: Uridylation assay without LIN28. Type of data set: biochemical.
Sequence of TUT4 (B2RX14 230-1424): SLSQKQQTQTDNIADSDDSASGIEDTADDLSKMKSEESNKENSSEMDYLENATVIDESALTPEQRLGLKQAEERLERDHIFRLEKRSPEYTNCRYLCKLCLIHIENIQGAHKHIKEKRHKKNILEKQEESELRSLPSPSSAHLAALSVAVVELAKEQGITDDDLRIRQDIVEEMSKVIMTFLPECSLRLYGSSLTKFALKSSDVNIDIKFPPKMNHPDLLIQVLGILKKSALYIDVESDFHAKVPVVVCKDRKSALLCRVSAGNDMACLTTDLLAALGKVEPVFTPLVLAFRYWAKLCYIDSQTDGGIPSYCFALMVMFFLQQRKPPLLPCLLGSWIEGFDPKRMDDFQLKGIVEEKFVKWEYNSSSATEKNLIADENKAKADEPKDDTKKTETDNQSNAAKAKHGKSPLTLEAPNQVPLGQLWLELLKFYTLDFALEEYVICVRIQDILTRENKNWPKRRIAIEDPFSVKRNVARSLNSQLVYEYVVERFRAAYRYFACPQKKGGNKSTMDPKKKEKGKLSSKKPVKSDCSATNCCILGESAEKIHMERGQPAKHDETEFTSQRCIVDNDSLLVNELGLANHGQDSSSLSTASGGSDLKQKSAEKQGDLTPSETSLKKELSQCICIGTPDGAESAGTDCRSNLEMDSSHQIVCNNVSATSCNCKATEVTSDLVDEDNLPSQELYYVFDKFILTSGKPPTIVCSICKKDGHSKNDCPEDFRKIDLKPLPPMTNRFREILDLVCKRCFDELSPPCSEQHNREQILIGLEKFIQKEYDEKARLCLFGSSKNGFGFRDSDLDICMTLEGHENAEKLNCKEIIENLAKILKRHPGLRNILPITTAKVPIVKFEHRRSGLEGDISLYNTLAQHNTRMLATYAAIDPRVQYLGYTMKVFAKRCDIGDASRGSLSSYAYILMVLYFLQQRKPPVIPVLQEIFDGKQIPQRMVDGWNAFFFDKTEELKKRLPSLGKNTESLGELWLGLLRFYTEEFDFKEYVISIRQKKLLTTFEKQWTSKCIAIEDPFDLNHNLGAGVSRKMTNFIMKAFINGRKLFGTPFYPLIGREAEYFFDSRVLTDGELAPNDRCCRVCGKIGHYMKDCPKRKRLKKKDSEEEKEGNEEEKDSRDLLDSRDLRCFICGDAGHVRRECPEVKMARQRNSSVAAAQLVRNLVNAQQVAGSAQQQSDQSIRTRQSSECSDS
Data set [4] deals with human LIN28Δ:preE-let-7f complex (Homo sapiens, UniProt Q9H9Z2). Kind of data set: Differential scanning fluorimetry. It is filed as binding. Conditions: SYPRO Orange; 63°C without compound.
Sequence of human LIN28Δ:preE-let-7f complex (Q9H9Z2 16-187, stated change not applied, one chain of several): as the sequence (Q9H9Z2 16-187 F73A) above, with A58F counted along it
Another data set has as its system K562 leukemia cells. In words: qPCR of microRNA species in K562 cells. It is filed as cell-based, human. To be noted: 100 μM, 48 hr. The method, boiled down:
as §1

The test system of another data set is preE-let-7f. In words: Saturation transfer difference spectroscopy, preE-let-7f. Type of data set: binding, human. To be noted: preE-let-7f alone.
A further data set deals with HeLaLIN28B. In words: let-7-sensitive dual luciferase reporter assay, HeLaLIN28B. It is filed as cell-based, human. Conditions: LI71 50–100 μM, 48 hr. In short, it runs like this: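 HeLa clone stably expressing N-FLAG-LIN28B at low level, from retroviral transduction, puromycin selection and single-cell sorting. Cells were lentivirally transduced with the let-7 dual luciferase sensor: LTR-driven Renilla with eight let-7 sites in the 3′ UTR plus HSV-TK firefly control, as a G418-selected polyclonal pool. Cells received test compound or DMSO vehicle, then were lysed for dual luciferase readout normalised to blank samples.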

The test system of the next data set is HeLaLIN28A. Kind of data set: let-7-sensitive dual luciferase reporter assay, HeLaLIN28A. To be noted: LI71 50–100 μM, 48 hr. It is filed as cell-based, human. The method, boiled down: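 A HeLa clone stably expressing low-level FLAG-LIN28A plus the 8×let-7 Renilla/firefly dual-luciferase sensor was treated 48 hr with vehicle (DMSO) or test compound at the indicated concentrations. Dual luciferase activity was then assayed, with firefly as internal control. Runs used 3 or 5 biological replicates; Student's t test against vehicle.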

Each structure is given as a SMILES string. Entries after “also recorded” stand apart in the source; their conditions may differ.

Sequence of CSD (residues 16–136) of LIN28 (Q9H9Z2 16-136): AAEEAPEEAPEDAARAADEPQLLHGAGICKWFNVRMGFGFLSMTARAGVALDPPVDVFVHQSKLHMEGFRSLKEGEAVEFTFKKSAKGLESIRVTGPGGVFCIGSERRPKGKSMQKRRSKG
Sequence of human LIN28Δ (Q9H9Z2 16-187, stated change not applied): as the sequence (Q9H9Z2 16-187 F73A) above, with A58F counted along it
Sequence of LIN28ΔK102 (Q9H9Z2 16-187 K102A): as the sequence (Q9H9Z2 16-187 F73A) above, with A58F, K87A counted along it

For the compound `CCOc1cccc2c1N[C@@H](c1ccc(C(=O)O)cc1)[C@H]1CC=C[C@@H]21` [LI71], the entries for the “Relative Renilla luciferase activity” value (in data set [1]; in the data set on HeLaLIN28B; in the data set with HeLaLIN28A) were “did not show an effect”, “significantly reduce the relative Renilla luciferase activity” and “significantly reduce the relative Renilla luciferase activity”, respectively. Moreover, the “Mature let-7 species” value was “increased levels of mature let-7 species” in the data set on DKO+A mESCs and “significant increase in several let-7 species” in the data set with K562 leukemia cells (vs DMSO). Besides, the “Saturation transfer difference signals” value in data set [2] is recorded as “induces the LI71 saturation transfer difference signals”. In addition, the “Saturation transfer difference signal” value on LIN28ΔK102 is recorded as “increases the saturation transfer difference signal”. Also, the Apoptosis result with apoptosis is given as “did not increase apoptosis”. Moreover, the entries for the “Saturation transfer difference peaks” value at human LIN28Δ and in the data set with preE-let-7f were “saturation transfer difference peaks of LI71 occur” and “but not preE-let-7f”, respectively. Moreover, the Solubility entry in the data set “Solubility in solution” is reported as “better water solubility; also recorded: ample solubility in solution”. In addition, the “IC50s with four let-7 pre-elements” value at human LIN28ΔF73A was “all within the low micromolar range”. Also, the Cellular toxicity result in the data set “Cellular toxicity” is “low cellular toxicity”. Besides, the “HSQC peak intensity changes” value in [3] is “minor intensity reductions for a number of residues”. Also, the “Catalytic activity of TUT4 when LIN28 is not present” value at TUT4 is “does not abolish catalytic activity of TUT4”. In [4], the “Melting temperature of LIN28Δ:preE-let-7f complex with compound” value worked out at 60 °C. Also, the let-7 precursor species result in the data set on K562 leukemia cells is listed as “not correlated with increased levels of let-7 precursor species”. In the data set on K562 leukemia cells, the “miR-16 (non-LIN28-regulated microRNA)” value is on record as “small but significant effect”. For the same compound, in the data set on K562 leukemia cells, the “miR-93, miR-99a and miR-151 (non-LIN28-regulated microRNAs)” value is recorded as “did not observe significant effects”.

Source of the values: publication PMC6511231 (Cell reports, 2018).
